Reference: ChEMBL document CHEMBL2021777 (J Med Chem, 2012)
The source made the active and inactive calls.

Tests used:
[1] = molecular target: Neuronal acetylcholine receptor; alpha2/beta2 (Rattus norvegicus, UniProt P12389+P12390); assay: Displacement of [3H] epibatidine from rat alpha2beta2 nAChR by beta scintillation counting; type: protein-complex assay
[2] = molecular target: Neuronal acetylcholine receptor; alpha3/beta4 (Rattus norvegicus, UniProt P04757+P12392); assay: Displacement of [3H] epibatidine from rat alpha3beta4 nAChR by beta scintillation counting; type: protein-complex assay
Chain of Neuronal acetylcholine receptor; alpha3/beta4 (P04757 whole entry): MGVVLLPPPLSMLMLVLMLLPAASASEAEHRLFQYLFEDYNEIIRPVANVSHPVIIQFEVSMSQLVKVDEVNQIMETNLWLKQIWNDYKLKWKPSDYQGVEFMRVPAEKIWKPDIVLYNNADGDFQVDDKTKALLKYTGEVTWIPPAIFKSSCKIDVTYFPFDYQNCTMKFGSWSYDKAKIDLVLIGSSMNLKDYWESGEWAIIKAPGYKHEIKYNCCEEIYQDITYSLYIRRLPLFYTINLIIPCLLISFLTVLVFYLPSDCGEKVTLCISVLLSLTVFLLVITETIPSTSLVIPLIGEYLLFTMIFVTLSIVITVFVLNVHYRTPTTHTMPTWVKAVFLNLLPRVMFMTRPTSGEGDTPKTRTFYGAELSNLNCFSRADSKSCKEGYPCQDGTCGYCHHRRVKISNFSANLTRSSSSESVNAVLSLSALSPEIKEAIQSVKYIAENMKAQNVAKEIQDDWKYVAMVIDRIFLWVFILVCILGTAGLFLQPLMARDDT
Chain of Neuronal acetylcholine receptor; alpha3/beta4 (P12392 whole entry): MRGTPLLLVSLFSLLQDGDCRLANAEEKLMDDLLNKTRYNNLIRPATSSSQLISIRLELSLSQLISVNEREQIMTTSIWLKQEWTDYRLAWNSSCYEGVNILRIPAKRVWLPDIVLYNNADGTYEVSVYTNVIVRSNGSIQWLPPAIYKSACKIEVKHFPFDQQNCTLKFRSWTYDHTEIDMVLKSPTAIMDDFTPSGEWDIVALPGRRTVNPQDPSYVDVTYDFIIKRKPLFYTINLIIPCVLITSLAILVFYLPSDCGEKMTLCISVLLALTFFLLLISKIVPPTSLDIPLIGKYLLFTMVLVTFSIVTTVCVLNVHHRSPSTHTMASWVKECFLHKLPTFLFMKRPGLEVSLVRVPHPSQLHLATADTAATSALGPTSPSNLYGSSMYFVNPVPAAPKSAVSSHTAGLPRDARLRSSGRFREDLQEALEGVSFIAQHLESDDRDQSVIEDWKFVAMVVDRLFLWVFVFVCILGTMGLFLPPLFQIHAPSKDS

[3] = molecular target: Neuronal acetylcholine receptor; alpha4/beta2 (Homo sapiens, UniProt P17787+P43681); assay: Partial agonist activity at human high sensitive alpha4beta2 nAChR expressed in SH-EP1 cells assessed as 86Rb+ ion efflux by flip-plate technique relative to sazetidine-A; type: functional, cell-based
Procedure, shortened: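 86Rb+ ion flux in SH-EP1 cells stably transfected with separate human α4 and β2 subunit cDNAs, expressing a mixture of high- and low-sensitivity α4β2 nAChRs. Cells kept at low passage (1−26). Efficacy at the HS form extrapolated relative to a reference agonist defined as a 100% full agonist.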

[4] = molecular target: Acetylcholine receptor; alpha1/beta1/delta/gamma (Homo sapiens) (UniProt P02708+P07510+P11230+Q07001); assay: Agonist activity at human alpha1beta1gammadelta nAChR expressed in TE671/RD cells at 10 uM by 86Rb+ flux assay; type: functional, cell-based
Procedure, shortened: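 Human clonal TE671/RD cells endogenously express muscle-type α1*-nAChRs (α1, β1, γ, δ). Cells were kept at low passage (1−26 from frozen stocks). Function was read as 86Rb+ efflux, with agonist and antagonist modes tested up to 10 μM.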

[5] = molecular target: Neuronal acetylcholine receptors; alpha-3/beta-4, alpha-5, beta-2 (Homo sapiens) (UniProt P17787+P30926+P32297+P30532); assay: Agonist activity at alpha3beta4alpha5beta2 in human SH-SY5Y cells at 10 uM by 86Rb+ flux assay; type: functional, cell-based
Chain of Neuronal acetylcholine receptors; alpha-3/beta-4, alpha-5, beta-2 (Homo sapiens) (P17787 whole entry, looked up): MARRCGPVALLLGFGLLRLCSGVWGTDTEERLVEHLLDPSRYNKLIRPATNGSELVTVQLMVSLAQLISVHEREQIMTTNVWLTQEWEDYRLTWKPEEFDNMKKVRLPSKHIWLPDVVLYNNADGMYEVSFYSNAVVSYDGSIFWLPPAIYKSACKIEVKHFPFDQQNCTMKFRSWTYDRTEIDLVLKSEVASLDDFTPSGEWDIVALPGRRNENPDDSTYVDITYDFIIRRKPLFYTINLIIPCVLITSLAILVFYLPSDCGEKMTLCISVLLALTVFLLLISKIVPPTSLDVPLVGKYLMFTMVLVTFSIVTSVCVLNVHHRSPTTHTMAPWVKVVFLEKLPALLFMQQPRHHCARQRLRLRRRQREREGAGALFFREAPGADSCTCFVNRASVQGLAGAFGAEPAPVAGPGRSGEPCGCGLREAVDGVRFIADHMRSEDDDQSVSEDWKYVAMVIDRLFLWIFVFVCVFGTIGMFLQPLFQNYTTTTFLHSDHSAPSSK
Chain of Neuronal acetylcholine receptors; alpha-3/beta-4, alpha-5, beta-2 (Homo sapiens) (P30532 whole entry, looked up): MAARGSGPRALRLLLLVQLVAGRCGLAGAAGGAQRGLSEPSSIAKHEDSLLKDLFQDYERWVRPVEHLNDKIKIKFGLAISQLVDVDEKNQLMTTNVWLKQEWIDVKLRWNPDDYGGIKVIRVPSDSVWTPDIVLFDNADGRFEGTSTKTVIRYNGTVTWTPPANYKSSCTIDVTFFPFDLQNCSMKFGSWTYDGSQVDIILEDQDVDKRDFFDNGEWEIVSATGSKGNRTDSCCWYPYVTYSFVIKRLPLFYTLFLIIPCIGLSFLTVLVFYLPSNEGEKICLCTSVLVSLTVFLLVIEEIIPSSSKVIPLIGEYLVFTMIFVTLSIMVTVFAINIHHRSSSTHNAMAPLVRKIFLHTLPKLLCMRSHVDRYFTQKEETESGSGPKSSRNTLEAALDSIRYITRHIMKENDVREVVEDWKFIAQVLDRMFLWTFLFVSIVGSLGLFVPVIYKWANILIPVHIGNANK
Chain of Neuronal acetylcholine receptors; alpha-3/beta-4, alpha-5, beta-2 (Homo sapiens) (P30926 whole entry, looked up): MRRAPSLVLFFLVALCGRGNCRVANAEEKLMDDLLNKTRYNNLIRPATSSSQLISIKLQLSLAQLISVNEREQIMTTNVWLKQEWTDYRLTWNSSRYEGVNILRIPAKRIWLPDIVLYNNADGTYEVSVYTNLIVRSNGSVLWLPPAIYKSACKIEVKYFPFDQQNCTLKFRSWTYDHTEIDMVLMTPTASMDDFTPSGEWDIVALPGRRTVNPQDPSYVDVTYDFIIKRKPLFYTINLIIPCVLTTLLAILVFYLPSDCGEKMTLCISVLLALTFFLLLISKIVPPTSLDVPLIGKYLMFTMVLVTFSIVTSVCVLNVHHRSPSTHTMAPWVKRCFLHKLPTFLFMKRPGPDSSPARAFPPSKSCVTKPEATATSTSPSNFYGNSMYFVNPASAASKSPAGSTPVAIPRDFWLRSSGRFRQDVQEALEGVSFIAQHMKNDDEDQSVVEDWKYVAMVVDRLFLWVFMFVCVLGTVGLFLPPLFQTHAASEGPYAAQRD
Chain of Neuronal acetylcholine receptors; alpha-3/beta-4, alpha-5, beta-2 (Homo sapiens) (P32297 whole entry, looked up): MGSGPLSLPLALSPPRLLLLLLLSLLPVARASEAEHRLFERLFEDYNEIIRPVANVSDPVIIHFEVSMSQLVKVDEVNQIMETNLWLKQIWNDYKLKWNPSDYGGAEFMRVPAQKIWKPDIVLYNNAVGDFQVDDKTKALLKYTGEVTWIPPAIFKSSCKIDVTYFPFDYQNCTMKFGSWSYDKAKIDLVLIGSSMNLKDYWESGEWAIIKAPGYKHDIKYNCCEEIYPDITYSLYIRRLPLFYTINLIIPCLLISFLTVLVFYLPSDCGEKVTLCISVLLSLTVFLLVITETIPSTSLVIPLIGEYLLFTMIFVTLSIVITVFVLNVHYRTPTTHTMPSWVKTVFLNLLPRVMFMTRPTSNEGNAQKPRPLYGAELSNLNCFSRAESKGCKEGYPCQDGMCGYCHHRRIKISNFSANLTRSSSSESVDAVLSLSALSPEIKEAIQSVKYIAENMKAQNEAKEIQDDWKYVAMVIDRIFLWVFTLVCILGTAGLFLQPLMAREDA
Procedure, shortened: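 Human neuroblastoma SH-SY5Y cells endogenously express α3β4* nAChRs (α3, β4, probably α5, sometimes β2); their α7 receptors give no signal under these conditions. Cells were kept at low passage (1−26 from frozen stocks). Function was read as 86Rb+ efflux, with agonist and antagonist modes tested up to 10 μM.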

[6] = molecular target: T1, 5-hydroxytryptamine receptor 3A (Homo sapiens) (UniProt P46098); assay: Displacement of [3H]LY278584 from 5-HT3 at 10 uM
T1 sequence (whole entry): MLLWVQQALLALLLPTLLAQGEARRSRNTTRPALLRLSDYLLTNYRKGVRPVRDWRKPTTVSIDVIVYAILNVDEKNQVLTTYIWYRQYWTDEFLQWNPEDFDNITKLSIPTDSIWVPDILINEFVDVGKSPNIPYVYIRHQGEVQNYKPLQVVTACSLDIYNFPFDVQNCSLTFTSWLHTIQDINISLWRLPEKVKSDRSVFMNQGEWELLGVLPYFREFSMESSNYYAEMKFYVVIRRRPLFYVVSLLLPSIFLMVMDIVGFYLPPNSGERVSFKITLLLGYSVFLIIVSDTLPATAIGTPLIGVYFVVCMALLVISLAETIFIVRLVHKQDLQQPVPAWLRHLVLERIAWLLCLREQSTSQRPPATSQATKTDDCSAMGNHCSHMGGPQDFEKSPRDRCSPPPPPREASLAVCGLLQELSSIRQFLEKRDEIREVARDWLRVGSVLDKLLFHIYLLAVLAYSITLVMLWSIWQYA

[7] = molecular target: D(2) dopamine receptor (Homo sapiens) (UniProt P14416); assay: Displacement of [3H]N-methylspiperone from D2 at 10 uM
[8] = molecular target: D(3) dopamine receptor (Homo sapiens) (UniProt P35462); assay: Displacement of [3H]N-methylspiperone from D3 at 10 uM
[9] = molecular target: T2, D(4) dopamine receptor (Homo sapiens) (UniProt P21917); assay: Displacement of [3H]N-methylspiperone from D4 at 10 uM
T2 sequence (whole entry): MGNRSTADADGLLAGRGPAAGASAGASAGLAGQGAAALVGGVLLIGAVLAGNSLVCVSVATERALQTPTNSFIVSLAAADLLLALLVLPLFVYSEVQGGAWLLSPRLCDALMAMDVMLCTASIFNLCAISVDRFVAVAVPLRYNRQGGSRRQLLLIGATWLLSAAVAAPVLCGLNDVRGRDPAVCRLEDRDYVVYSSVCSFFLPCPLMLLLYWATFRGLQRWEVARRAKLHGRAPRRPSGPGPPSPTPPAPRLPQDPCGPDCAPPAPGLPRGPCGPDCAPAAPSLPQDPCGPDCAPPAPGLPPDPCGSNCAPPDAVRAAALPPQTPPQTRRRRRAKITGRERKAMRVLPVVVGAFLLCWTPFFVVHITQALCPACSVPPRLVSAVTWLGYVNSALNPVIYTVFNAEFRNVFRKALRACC

[10] = molecular target: Beta-2 adrenergic receptor (Homo sapiens) (UniProt P07550); assay: Displacement of [125I]Iodopindolol from beta2 adrenergic receptor at 10 uM
[11] = molecular target: Beta-3 adrenergic receptor (Homo sapiens) (UniProt P13945); assay: Displacement of [125I]Iodopindolol from beta3 adrenergic receptor at 10 uM
Chain of Beta-3 adrenergic receptor (Homo sapiens) (P13945 whole entry, looked up): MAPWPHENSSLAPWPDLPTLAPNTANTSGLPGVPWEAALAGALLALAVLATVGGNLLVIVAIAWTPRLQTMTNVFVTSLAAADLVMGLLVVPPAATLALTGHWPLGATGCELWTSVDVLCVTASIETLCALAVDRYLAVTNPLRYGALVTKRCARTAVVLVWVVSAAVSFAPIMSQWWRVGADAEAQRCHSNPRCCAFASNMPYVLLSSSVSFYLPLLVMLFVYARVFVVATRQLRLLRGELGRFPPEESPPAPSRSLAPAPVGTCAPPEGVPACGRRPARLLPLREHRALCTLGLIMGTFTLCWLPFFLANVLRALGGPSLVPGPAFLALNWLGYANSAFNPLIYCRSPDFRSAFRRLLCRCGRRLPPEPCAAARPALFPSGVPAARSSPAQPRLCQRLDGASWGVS

[12] = molecular target: Histamine H1 receptor (Homo sapiens) (UniProt P35367); assay: Displacement of [3H]Pyrilamine from H1 histamine receptor at 10 uM
[13] = molecular target: Histamine H2 receptor (Homo sapiens) (UniProt P25021); assay: Displacement of [3H]Tiotidine from H2 histamine receptor at 10 uM
Chain of Histamine H2 receptor (Homo sapiens) (P25021 whole entry): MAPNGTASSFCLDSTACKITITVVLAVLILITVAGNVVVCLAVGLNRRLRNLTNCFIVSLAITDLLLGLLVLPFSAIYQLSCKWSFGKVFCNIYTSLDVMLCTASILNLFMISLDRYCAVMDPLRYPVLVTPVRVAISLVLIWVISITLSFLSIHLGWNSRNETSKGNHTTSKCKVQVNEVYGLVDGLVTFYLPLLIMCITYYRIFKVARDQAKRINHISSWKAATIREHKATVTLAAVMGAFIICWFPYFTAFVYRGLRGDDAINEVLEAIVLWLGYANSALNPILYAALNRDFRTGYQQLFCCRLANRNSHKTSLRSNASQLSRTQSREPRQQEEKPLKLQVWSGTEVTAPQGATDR

[14] = molecular target: T3, Muscarinic acetylcholine receptor M2 (Homo sapiens) (UniProt P08172); assay: Displacement of [3H]QNB from M2 receptor at 10 uM
T3 sequence (whole entry): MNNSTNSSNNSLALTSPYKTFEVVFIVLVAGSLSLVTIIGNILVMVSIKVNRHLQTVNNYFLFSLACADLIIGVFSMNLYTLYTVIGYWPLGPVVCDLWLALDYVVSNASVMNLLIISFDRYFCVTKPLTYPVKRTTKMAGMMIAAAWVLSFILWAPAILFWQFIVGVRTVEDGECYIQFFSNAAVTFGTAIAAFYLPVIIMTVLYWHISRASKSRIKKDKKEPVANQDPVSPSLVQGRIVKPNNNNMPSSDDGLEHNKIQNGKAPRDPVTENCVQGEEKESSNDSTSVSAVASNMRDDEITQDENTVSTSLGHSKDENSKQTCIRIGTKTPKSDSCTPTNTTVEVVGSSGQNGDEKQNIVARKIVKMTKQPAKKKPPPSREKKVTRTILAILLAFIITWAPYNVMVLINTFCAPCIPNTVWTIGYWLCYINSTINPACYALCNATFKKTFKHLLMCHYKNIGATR

[15] = Metabolic stability in mouse liver microsomes assessed as compound remaining at 1 uM after 1 hr; type: ADME, Microsome; conditions: read-out: Stability
Procedure, shortened: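 Compound at 1 μM incubated for 1 h with human or mouse liver microsomes; percent of parent remaining unchanged.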

[16] = molecular target: hERG (KCNH2) (Homo sapiens, UniProt Q12809); assay: Inhibition of human ERG expressed in CHO cells at 10 uM by patch clamp electrophysiology assay; type: cell-based; conditions: CHO cells expressing human ERG
Procedure, shortened: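 Automated patch-clamp electrophysiology on hERG K+ channels in CHO cell lines; inhibition measured at three concentrations: 0.1, 1 and 10 μM.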

[17] = species on record: Rattus norvegicus; assay: Displacement of radioligand from benzodiazepine receptor in rat brain; type: tissue-based; conditions: concentration not given here

Chain of Neuronal acetylcholine receptor; alpha2/beta2 (P12389 whole entry): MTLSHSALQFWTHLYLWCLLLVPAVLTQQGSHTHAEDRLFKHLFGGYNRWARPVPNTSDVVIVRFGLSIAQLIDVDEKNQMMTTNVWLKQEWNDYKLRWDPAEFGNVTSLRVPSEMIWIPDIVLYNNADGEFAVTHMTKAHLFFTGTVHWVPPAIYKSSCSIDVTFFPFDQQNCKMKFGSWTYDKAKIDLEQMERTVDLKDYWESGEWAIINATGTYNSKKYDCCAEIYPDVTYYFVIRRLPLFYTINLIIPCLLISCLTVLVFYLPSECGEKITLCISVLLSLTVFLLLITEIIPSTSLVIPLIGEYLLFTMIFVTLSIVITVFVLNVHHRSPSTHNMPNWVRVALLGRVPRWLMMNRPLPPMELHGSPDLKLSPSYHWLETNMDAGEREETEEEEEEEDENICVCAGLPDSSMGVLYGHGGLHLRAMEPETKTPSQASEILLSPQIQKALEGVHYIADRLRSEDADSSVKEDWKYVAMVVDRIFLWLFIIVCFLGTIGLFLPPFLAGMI
Chain of Neuronal acetylcholine receptor; alpha2/beta2 (P12390 whole entry): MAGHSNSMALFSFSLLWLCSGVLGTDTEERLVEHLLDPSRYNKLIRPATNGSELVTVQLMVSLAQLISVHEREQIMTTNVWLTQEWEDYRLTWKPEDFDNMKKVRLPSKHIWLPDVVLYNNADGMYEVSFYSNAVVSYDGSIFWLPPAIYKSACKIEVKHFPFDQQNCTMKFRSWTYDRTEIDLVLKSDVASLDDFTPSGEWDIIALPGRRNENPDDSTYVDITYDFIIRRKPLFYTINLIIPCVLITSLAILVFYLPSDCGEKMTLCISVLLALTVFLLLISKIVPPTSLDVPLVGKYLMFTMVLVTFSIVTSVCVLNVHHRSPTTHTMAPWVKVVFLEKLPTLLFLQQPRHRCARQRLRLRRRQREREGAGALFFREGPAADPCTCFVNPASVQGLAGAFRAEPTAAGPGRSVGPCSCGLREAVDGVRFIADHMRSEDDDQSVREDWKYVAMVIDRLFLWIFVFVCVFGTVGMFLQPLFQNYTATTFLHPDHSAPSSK

| SMILES | Ki [1] | Ki [2] | Efficacy [3] | Activity [4] | Activity [5] | inhibition [6] | inhibition [7] | inhibition [8] | inhibition [9] | inhibition [10] | inhibition [11] | inhibition [12] | inhibition [13] | inhibition [14] | remaining at 1 h, 1 µM [15] | inhibition at 10 µM [16] | inhibition [17] |
| --- | --- | --- | --- | --- | --- | --- | --- | --- | --- | --- | --- | --- | --- | --- | --- | --- | --- |
| CNC(=O)OCC[C@H]1C[C@@H]1c1cncc(OC[C@@H]2CCN2)c1 | 0.3 nM | > 10000 nM | 77% | inactive | inactive | 23.5% | 0.7% | 12.3% | 17% | 22.1% | 10.6% | 30.5% | 14.6% | -0.6% | 98% | 16.6% | 2% |
| COCC[C@H]1C[C@@H]1c1cncc(OC[C@@H]2CCN2)c1 | 0.1 nM | > 10000 nM | 60% | inactive | inactive | 42.4% | -1.8% | 84.5% | 15.8% | 3% | 25.3% | -4.8% | 26.2% | 0.5% | 84% | 13.7% | 26.6% |
| OCC[C@H]1C[C@@H]1c1cncc(OC[C@@H]2CCN2)c1 | 0.1 nM | 6520 nM | 92% | inactive | inactive | 38.3% | -7.4% | 66.2% | 8.3% | -4.5% | 24.3% | 41.4% | 18.4% | -8.4% | 80% | 19.1% | 29.2% |
